Test results taken from paper PMC5299035 (Drug development research, 2016).

How the values were obtained:
Type in all cases: cell-based
[1] = molecular target: T1, FPR3 (Homo sapiens, UniProt P25089); experiment: Ca2+ mobilization assay in FPR3-HL60 cells; conditions: for Ca2+ flux FPR3-HL60 efficacy: % of the response induced by 10 nM WKYMVm; for Emax: read-out: Ca2+ flux FPR3-HL60 efficacy
T1 sequence (P25089 1-353): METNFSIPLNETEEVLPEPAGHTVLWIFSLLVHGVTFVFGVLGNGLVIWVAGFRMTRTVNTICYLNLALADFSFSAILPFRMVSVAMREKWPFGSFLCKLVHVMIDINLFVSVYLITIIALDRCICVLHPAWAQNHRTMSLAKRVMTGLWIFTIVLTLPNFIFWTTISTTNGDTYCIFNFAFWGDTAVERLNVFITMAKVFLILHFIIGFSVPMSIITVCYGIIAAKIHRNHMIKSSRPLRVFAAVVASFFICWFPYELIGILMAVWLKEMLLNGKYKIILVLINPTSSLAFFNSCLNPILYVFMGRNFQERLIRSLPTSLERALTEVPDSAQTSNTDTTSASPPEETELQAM
How it was run: (§1)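 FPR2- or FPR3-transfected HL60 cells were grown in RPMI 1640 with 10% heat-inactivated FCS and G418 1 mg/mL. Cells were loaded with Fluo-4 AM (1.25 μg/mL final) for 30 min at 37 °C in the dark, washed, and seeded at 2 × 10^5 cells/well in HBSS+. Fluorescence (ex 485/em 538 nm) was read every 5 s for 240 s at room temperature. Peak rise over baseline was normalised to the reference agonist. EC50 came from 5-6-point nonlinear regression over three independent experiments.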

[2] = molecular target: T2, mouse Fpr1 (Mus musculus, UniProt P33766); experiment: Ca2+ mobilization assay in mFpr1-RBL cells; conditions: for Ca2+ flux mFpr1-RBL efficacy: % of the response induced by 10 nM WKYMVm; for Ca2+ flux mFpr1-RBL EC50: RBL cells transfected with mouse Fpr1, N.A. = no activity
T2 sequence (P33766 1-364): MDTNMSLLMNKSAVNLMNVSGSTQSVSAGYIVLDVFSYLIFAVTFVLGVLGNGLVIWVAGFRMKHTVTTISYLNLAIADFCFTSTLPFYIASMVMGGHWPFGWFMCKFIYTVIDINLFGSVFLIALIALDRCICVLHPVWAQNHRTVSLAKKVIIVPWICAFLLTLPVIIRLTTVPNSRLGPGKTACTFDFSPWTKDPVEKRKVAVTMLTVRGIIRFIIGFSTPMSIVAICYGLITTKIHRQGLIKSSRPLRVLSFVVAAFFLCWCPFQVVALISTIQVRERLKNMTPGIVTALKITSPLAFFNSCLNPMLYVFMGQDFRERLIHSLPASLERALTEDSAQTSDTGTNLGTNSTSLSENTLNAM
How it was run: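 RBL-2H3 rat basophilic leukemia cells transfected with mouse Fpr1 were kept in DMEM with 20% FBS and G418 250 μg/ml. Cells were dye-loaded with Fluo-4 AM (1.25 μg/mL final) for 30 min at 37 °C and plated at 2 × 10^5/well in HBSS+. Fluorescence (485/538 nm) was followed every 5 s for 240 s at room temperature. Peak over baseline was normalised, and EC50 was taken by 5-6-point nonlinear regression, averaged from three independent experiments.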

[3] = molecular target: T3, FPR2 (Homo sapiens, UniProt P25090); experiment: Ca2+ mobilization assay in FPR2-HL60 cells; conditions: for Ca2+ flux FPR2-HL60 efficacy: % of the response induced by 5 nM WKYMVm; for Emax: read-out: Ca2+ flux FPR2-HL60 efficacy
T3 sequence (P25090 1-351): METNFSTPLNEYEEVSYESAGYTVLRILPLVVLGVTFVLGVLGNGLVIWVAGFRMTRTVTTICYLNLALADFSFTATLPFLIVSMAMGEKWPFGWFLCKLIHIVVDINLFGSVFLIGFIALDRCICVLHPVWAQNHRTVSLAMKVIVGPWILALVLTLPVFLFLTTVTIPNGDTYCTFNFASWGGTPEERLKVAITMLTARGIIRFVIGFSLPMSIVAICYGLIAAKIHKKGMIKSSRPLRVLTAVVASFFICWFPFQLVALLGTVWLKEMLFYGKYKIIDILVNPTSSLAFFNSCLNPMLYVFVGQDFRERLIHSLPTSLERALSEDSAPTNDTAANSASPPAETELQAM
How it was run: as §1

[4] = test system: human neutrophils; experiment: Ca2+ mobilization assay in human neutrophils; conditions: for Ca2+ flux human neutrophils efficacy: % of the response induced by 5 nM fMLF; for EC50: Homo sapiens, Neutrophil, read-out: Ca2+ flux human neutrophils EC50
How it was run: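 Neutrophils from healthy donors were purified by dextran sedimentation, Histopaque 1077 gradient and hypotonic red-cell lysis (>95% pure, >98% viable). After Fluo-4 AM loading (1.25 μg/mL final, 30 min, 37 °C, dark), cells were seeded at 2 × 10^5/well in HBSS with Ca2+/Mg2+. Fluorescence (485/538 nm) was tracked every 5 s for 240 s at room temperature. Maximum change over baseline was normalised, and EC50 came from a 5-6-point nonlinear fit.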

[5] = molecular target: T4, FPR1 (Homo sapiens, UniProt P21462); experiment: Ca2+ mobilization assay in FPR1-HL60 cells; conditions: for Ca2+ flux FPR1-HL60 efficacy: % of the response induced by 5 nM fMLF; for Emax: read-out: Ca2+ flux FPR1-HL60 efficacy
T4 sequence (P21462 1-350): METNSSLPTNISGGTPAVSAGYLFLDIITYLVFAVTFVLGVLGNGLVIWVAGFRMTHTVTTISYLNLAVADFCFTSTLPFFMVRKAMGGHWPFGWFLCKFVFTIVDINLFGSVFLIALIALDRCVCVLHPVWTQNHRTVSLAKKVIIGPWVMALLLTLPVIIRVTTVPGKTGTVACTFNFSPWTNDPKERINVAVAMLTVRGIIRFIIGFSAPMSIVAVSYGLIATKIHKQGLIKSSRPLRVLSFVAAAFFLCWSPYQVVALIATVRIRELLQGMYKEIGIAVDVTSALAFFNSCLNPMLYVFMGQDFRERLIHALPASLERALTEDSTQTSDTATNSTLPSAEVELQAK
How it was run: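 FPR1-transfected HL60 cells were grown in RPMI 1640 with 10% heat-inactivated FCS, 10 mM HEPES and G418 (1 mg/mL). Cells were loaded with Fluo-4 AM (1.25 μg/mL final) for 30 min at 37 °C in the dark, then washed and seeded in HBSS+ at 2 × 10^5 cells/well. Fluorescence (485/538 nm) was read every 5 s for 240 s at room temperature after compound addition. Peak rise over baseline was set against 5 nM fMLF (100%). EC50 came from nonlinear regression of 5-6-point curves, mean of three independent experiments. No activity meant no response within 2 min (limits: efficacy >20%, EC50 <50 μM).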

[6] = molecular target: T5, mouse Fpr2 (Mus musculus, UniProt O88536); experiment: Ca2+ mobilization assay in mFpr2-RBL cells; conditions: for Ca2+ flux mFpr2-RBL EC50: RBL cells transfected with mouse Fpr2, N.A. = no activity
T5 sequence (O88536 1-351): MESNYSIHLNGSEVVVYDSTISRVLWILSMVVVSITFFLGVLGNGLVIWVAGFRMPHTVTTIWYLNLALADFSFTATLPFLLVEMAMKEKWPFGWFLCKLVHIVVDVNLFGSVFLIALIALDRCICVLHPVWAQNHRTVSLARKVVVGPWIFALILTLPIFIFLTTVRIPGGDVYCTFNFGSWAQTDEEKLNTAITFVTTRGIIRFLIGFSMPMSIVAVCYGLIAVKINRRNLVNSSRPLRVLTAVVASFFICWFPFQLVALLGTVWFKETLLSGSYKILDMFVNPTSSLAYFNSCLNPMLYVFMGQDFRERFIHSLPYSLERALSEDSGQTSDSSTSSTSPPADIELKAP
How it was run: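 RBL-2H3 cells stably expressing mouse Fpr2 were grown in DMEM with 20% FBS, 10 mM HEPES and G418 (250 μg/ml). Fluo-4 AM (1.25 μg/mL final) was loaded for 30 min at 37 °C in the dark. Cells were seeded in HBSS+ at 2 × 10^5 cells/well, and fluorescence (485/538 nm) was read every 5 s for 240 s at room temperature. Peak rise was normalized to 10 nM WKYMVm (100%). EC50 came from nonlinear regression of 5-6-point curves over three independent experiments.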

[7] = test system: mouse neutrophils; experiment: Ca2+ mobilization assay in mouse neutrophils; conditions: for Ca2+ flux mouse neutrophils EC50: N.A. = no activity (no response during first 2 min)
How it was run: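 Bone marrow was flushed from BALB/c mouse tibias and femurs and separated on a Percoll gradient (45/50/55/62/81%, 1600g, 30 min, 10 °C). Red cells were removed over Histopaque 1119. Neutrophils were loaded with Fluo-4 AM (1.25 μg/mL final) for 30 min at 37 °C, seeded in HBSS+ at 2 × 10^5 cells/well, and read at 485/538 nm every 5 s for 240 s at room temperature. Responses were normalized to 10 nM WKYMVm. EC50 came from nonlinear regression of 5-6-point curves, three experiments.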

[8] = % of the response induced by 10 nM WKYMVm

| SMILES | Ca2+ flux FPR3-HL60 efficacy [1] | Ca2+ flux mFpr1-RBL efficacy [2] | Ca2+ flux FPR2-HL60 efficacy [3] | Ca2+ flux human neutrophils efficacy [4] | Ca2+ flux FPR1-HL60 efficacy [5] | Ca2+ flux mFpr2-RBL efficacy [6, 8] | Ca2+ flux mouse neutrophils efficacy [7, 8] | EC50 [1] | Emax [1] | Ca2+ flux mFpr1-RBL EC50 [2] | Emax [3] | Ca2+ flux mFpr2-RBL EC50 [6] | EC50 [4] | Ca2+ flux mouse neutrophils EC50 [7] | Emax [5] |
| --- | --- | --- | --- | --- | --- | --- | --- | --- | --- | --- | --- | --- | --- | --- | --- |
| CC1=NN(CC(=O)Nc2ccc(Br)cc2)C(=O)CC1C (racemic) [(±)-6a, (±)N-(4-Bromophenyl)-2-[3,4-dimethyl-6-oxo-5,6-dihydropyridazin-1(4H)-yl]acetamide] | 150% | 70% | 120% | 115% | 60% | – | – | – | – | – | – | – | – | – | – |
| CC1=NN(CC(=O)Nc2ccc(Br)cc2)C(=O)CC1c1ccccc1 (racemic) [(±)-6b, (±)N-(4-Bromophenyl)-2-[3-methyl-6-oxo-4-phenyl-5,6-dihydropyridazin-1(4H)-yl]acetamide] | 120% | 60% | 110% | 75% | 90% | 220% | 160% | – | – | – | – | – | – | – | – |
| COc1cccc(Cc2c(C)c(C)nn(CC(=O)Nc3ccc(Br)cc3)c2=O)c1 [4a, N-(4-Bromophenyl)-2-[5-(3-methoxybenzyl)-3,4-dimethyl-6-oxopyridazin-1(6H)-yl]acetamide] | – | – | – | – | – | – | – | 40 ± 11 nM | 165% | complete inactivity | 80% | complete inactivity | 6 ± 2 nM | complete inactivity | 85% |
| COc1ccc(Cc2c(C)c(C)nn(CC(=O)Nc3ccc(Br)cc3)c2=O)cc1 [4b, N-(4-Bromophenyl)-2-[5-(4-methoxybenzyl)-3,4-dimethyl-6-oxopyridazin-1(6H)-yl]acetamide] | – | – | – | – | – | – | – | 130 ± 32 nM | 100% | complete inactivity | 95% | complete inactivity | 270 ± 25 nM | complete inactivity | 60% |
